Assay outcomes deposited in PubChem by several laboratories.
In the library only some 4.1% were active in any assay of this set; here they are far more common.
Cl transport mod – modulators of human KCC2 chloride dependent transport; KCC2 cells, thallium flux FluoZin-2 fluorescence; B-score of Tl+ flux slope (higher = more flux/activation; lower = inhibition) at 10 µM; 2.2% of 190,000 active; AID 1456;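 active = thallium flux slope and its plate-corrected score both differing from the plate sample mean at a set confidence after two filtering rounds, in either direction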;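 note: slope of fluorescence scaled to starting intensity during 10 to 20 s after thallium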
KCNQ1 pot – human KCNQ1 channel potentiation or activation; P51787; CHO-K1 KCNQ1, thallium flux FluxOR fluorescence; stronger effect = higher value; B-score at 10 µM; 0.35% of 310,000 active; AID 2648;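 active = fluorescence ratio B-score, a plate-corrected score, at least three library SD, with initial intensity B-score within 5 SD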
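Test system: CHO-K1 cells stably expressing KCNQ1 / Medium: assay buffer / Also added: depolarizing K+/Tl+ stimulus, K2SO4 and Tl2SO4 each 12.5 mM in 5x stock / Incubation: 90 min dye loading and 20 min compound exposure, both at room temperature / Signal: thallium influx via FluxOR fluorescence, kinetic imaging / Evaluation: B score of baseline-normalized fluorescence ratio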
hERG rescue – hERG (human) protection from proarrhythmic block. 0.51% of 310,000 active. CHO-hERG, FluxOR thallium flux, dofetilide IC70 present. activation (rescue from dofetilide block), less the hit threshold, % at 10 µM. Q12809;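 active = activation above the mean of controls blocked by dofetilide plus 5 SD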;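 note: thallium influx through hERG after potassium depolarization seen as dye fluorescence rise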
KCNK3 inh – human KCNK3 channel inhibition, primary screen. B-score at 10 µM. CHO-KCNK3 thallium flux, FluxOR fluorescence; stronger effect = lower value. 0.84% of 340,000 active;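 active = B-score under library mean minus 4 SD, starting fluorescence ratio at most library mean plus 5 SD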;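 note: more negative B-score means stronger inhibition of thallium flux through KCNK3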
Target sequence (O14649 whole entry, looked up): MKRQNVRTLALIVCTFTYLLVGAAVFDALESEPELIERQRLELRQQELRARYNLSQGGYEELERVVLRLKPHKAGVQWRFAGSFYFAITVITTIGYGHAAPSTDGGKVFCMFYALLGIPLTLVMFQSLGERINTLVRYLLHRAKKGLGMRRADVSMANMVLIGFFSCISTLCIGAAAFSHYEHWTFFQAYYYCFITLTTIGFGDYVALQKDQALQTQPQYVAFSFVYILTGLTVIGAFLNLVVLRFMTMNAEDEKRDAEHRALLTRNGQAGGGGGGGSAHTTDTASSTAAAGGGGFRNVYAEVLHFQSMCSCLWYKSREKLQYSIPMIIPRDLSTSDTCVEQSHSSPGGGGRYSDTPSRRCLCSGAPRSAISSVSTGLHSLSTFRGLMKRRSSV
KCNQ1 inh – inhibitors of human KCNQ1 potassium channel | P51787 | B-score at 10 µM | AID 2642 | 1.3% of 310,000 active | CHO-K1 KCNQ1, FluxOR thallium flux fluorescence; stronger effect = higher value;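 active = compounds whose thallium flux B-score, printed positive for inhibition, exceeds three library SD while starting fluorescence stays within three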;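 note: channel opened by potassium depolarization with thallium stimulus after 20 min compound exposure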
KCNK9 block – blocks the human KCNK9 two-pore domain potassium channel | HEK293 KCNK9, FluxOR thallium flux fluorescence; stronger effect = lower value | B-score at 10 µM | Q9NPC2 | 1.2% of 310,000 active;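 active = ratio B-score over 3 SD below the library mean, with starting fluorescence within 5 SD of its mean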;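 note: negative B-score means less thallium flux so channel inhibition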
Target sequence (Q9NPC2 whole entry, looked up, the tested form may be a part): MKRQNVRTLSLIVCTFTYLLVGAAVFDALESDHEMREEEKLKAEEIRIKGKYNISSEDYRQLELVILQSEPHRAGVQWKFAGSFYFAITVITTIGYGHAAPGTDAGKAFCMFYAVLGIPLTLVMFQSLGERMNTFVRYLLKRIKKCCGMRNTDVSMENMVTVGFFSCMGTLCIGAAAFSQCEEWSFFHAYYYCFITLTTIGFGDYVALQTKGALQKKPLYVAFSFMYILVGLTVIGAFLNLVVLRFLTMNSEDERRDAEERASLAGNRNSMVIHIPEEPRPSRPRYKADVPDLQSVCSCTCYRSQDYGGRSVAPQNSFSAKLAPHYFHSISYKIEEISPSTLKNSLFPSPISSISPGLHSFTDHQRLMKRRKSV
KCNQ1 inh valid – confirmation of human KCNQ1 potassium channel inhibitors; shares compounds with KCNQ1 inh; KCNQ1 cell line, FluxOR thallium flux fluorescence; inhibition, % at 10 µM; 93% of 1,600 active; AID 588353;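 active = primary screen active, with duplicate mean exceeding buffer control mean plus 3 SD of buffer wells, cut at about 28% in these data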;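 note: 0% = buffer control ratio and 100% = XE991 inhibitor control ratio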
CHO Tl flux – counter-screen for KCNQ1 inhibitors: effect in parental CHO cells | parental CHO-K1, FluxOR thallium flux fluorescence ratio; stronger effect = lower value; zero means no signal rise above baseline | AID 588366 | fluorescence ratio (Tl flux) at 10 µM | 21% of 1,600 active | shares compounds with KCNQ1 inh;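 active = mean of duplicate thallium-flux fluorescence ratios in parental host cells more than 5 SD below the buffer control mean, cut at about 0.38 in these data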;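 note: ratio is peak minus minimum fluorescence divided by baseline fluorescence; actives read low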
KCNQ1 APC inh – blocks human KCNQ1 current in automated patch clamp | shares compounds with KCNQ1 inh | KCNQ1-CHO cells | calls only at 10 µM | 20% of 490 active | AID 624120;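 active = KCNQ1 current drop exceeding 3 SD of negative control wells, seen in both duplicate runs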;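 note: steady state current during a 2 s step from -80 to +40 mV; negative values mean current inhibition and positive values mean potentiation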
KCNQ2 inh – rat KCNQ2 inhibition in KCNQ1 inhibitor specificity screen; shares compounds with KCNQ1 inh; KCNQ2 cells, FluxOR thallium flux fluorescence; inhibition, % at 10 µM; 71% of 1,600 active; AID 651746;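 active = mean percent inhibition of the KCNQ2 thallium signal more than 5 SD above the buffer-only control wells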;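 note: KCNQ2 expressed in CHO cells; 0% = buffer control wells and 100% = XE-991 inhibitor control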
KCNQ1-KCNE1 inh – selectivity of KCNQ1 inhibitors: inhibition of human KCNQ1/KCNE1 channel; shares compounds with KCNQ1 inh; KCNQ1/KCNE1 cells, FluxOR thallium flux fluorescence; inhibition, % at 10 µM; 77% of 1,600 active; AID 652147;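 active = mean percent inhibition of duplicate wells above the buffer-only control mean plus 3 SD of those controls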;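 note: 0% = buffer only wells and 100% = XE-991 inhibitor control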
KCNK9 inh conf – confirmation of human KCNK9 potassium channel inhibitors; shares compounds with KCNK9 block; HEK293 KCNK9 cells, FluxOR thallium flux fluorescence; 43% of 4,900 active; inhibition, % at 10 µM;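 active = thallium signal inhibited by more than 5 SD of the compound-free buffer control wells, on both duplicate plates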;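 note: 0% = assay buffer control wells without compound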
Kir21 sel – mouse Kir2.1 off-target activity of KCNK9 modulators; shares compounds with KCNK9 block; Kir2.1 cells, FluxOR thallium flux fluorescence; inhibition, % at 10 µM; 4% of 4,900 active; AID 492993;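 active = thallium signal drop more than 5 SD beyond the mean of the no-compound control wells, seen in both duplicate plates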;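 note: signal is fluorescence rise after thallium addition divided by baseline fluorescence; plate controls were assay buffer only for no effect and full block by chlorpromazine control for full effect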
HEK293 Tl ctr – second check of KCNK9 modulator effects in non-induced HEK293 cells; AID 492997; inhibition, % at 10 µM; shares compounds with KCNK9 block; 40% of 4,900 active; FluxOR thallium flux;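 active = thallium signal drop beyond 5 SD of the untreated control mean, on both duplicate plates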;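 note: plate controls were buffer only IC0 wells for no effect and SID17386958 at its maximal inhibitory level for full effect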
KCNK3 confirm – confirmation of human KCNK3 two-pore domain potassium channel inhibitors | shares compounds with KCNK3 inh | CHO-KCNK3 thallium flux, FluxOR fluorescence; 0% buffer, 100% carvedilol maximal block | ratio percent of control, % at 10 µM | 99% of 2,400 active;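 active = ratio percent of control, averaged over triplicates, above buffer control mean plus 5 SD, cut at about 64% in these data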;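 note: ratio is the fluorescence rise from min to max over baseline after thallium stimulus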
KCNK3 uninduced – counter-screen for KCNK3 inhibitors: effect in non-induced cells; thallium flux ratio (lower = more inhibition) at 10 µM; 40% of 2,400 active; shares compounds with KCNK3 inh; non-induced KCNK3 parental cells, FluxOR thallium flux; stronger effect = lower value;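 active = thallium flux ratio, averaged over three wells, more than 5 SD below the buffer control mean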;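 note: host cells are CHO cells without KCNK3 induction; ratio is peak minus trough fluorescence over baseline then normalized to buffer controls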
Numbers without * were called inactive; i = inactive; x = not tested or not shown; + = active, no number.

SMILES	Cl transport mod	KCNQ1 pot	hERG rescue	KCNK3 inh	KCNQ1 inh	KCNK9 block	KCNQ1 inh valid	CHO Tl flux	KCNQ2 inh	KCNQ1-KCNE1 inh	KCNK9 inh conf	Kir21 sel	HEK293 Tl ctr	others
Cc1cc(C(=O)Nc2ccc(Cl)cc2)c(C)n1-c1ccccc1	-0.822	i	-7.2	i	13*	i	124.0*	0.387	115.0%*	98.0%*	i	i	i	KCNQ1 APC inh=i
CC(C)(C)OC(=O)N1CCCC(C(=O)Nc2cccc(C(=O)NCCCCc3ccccc3)c2)C1 (stereo not given)	x	x	x	i	x	x	x	x	x	x	x	x	x
N#C/C(=C/c1ccc(N2CCOCC2)o1)c1ccc(Br)cc1	-1.18	i	-24.9	i	16*	-12*	167.0*	0.264*	i	+	71.0%*	36.5%*	70.0%*
CCCCCCSc1cc(-c2nc3cc(C)ccn3c2NC2CCCCC2)ccc1OC	x	i	-3.9	i	i	i	x	x	x	x	x	x	x
COc1ccc2cc(C(=O)C3CCCN(C(=O)/C=C/c4ccccn4)C3)ccc2c1 (stereo not given)	-1.25	i	-4.9	i	i	i	x	x	x	x	i	i	i
Cc1cc(-n2c(C)cc(C(=O)CSc3nncn3C(C)C)c2C)no1	x	i	-15.0	i	i	i	x	x	x	x	x	x	x
CC(=O)c1cccc(NC(=O)CN2CCc3cc4c(cc3C2C)OCCCO4)c1 (stereo not given)	x	i	-10.2	i	i	i	x	x	x	x	i	i	i
COc1ccc2[nH]c3c(N4CCc5ccccc5C4)ncnc3c2c1	-0.965	i	-21.9	-8.74*	11*	i	143.0*	0.252*	115.0%*	+	x	x	x	KCNK3 confirm=130.0*;KCNK3 uninduced=0.116*
COC(=O)C(Cc1c[nH]c2ccccc12)NC(=O)C(=O)c1c[nH]c2ccccc12 (stereo not given)	x	i	-18.1	i	7*	-11.9*	68.0*	0.481	83.7%*	108.0%*	i	i	i
CCN1CCN(S(=O)(=O)c2ccc(C(=O)Nc3sc4c(c3C(N)=O)CCN(CC)C4)cc2)CC1	x	i	-8.7	i	i	i	x	x	x	x	x	x	x
Oc1c(Br)cc(Br)c(/C=N/n2c(-c3ccccc3)n[nH]c2=S)c1Br	x	i	-5.6	i	7*	i	83.0*	0.448	i	i	i	i	i
CC(C)C[C@H](NC(=O)OCC1c2ccccc2-c2ccccc21)C(=O)O	x	x	x	i	x	x	x	x	x	x	x	x	x
COc1ccc(-c2cc3nc(-c4ccccc4)cc(N4CCCC(O)C4)n3n2)cc1 (stereo not given)	0.515	i	-21.6	i	9*	i	104.5*	0.438	112.0%*	184.0%*	i	i	i	KCNQ1 APC inh=i
COc1ccc(-c2csc(N(CC(C)C)C(=O)c3ccco3)n2)cc1	x	i	-4.3	-9.86*	7*	i	107.0*	0.405	80.0%*	139.0%*	x	x	x	KCNQ1 APC inh=+;KCNK3 confirm=161.7*;KCNK3 uninduced=0.0733*
O=C(/C=C/c1ccccc1[N+](=O)[O-])N1CCc2ccccc2C1	x	i	-4.5	i	i	i	x	x	x	x	x	x	x
CCOc1ccccc1NC(=O)C(NCC1CCCCC1)c1ccccc1 (stereo not given)	0.131	i	-29.3	i	10*	-8.9*	131.0*	0.383	125.3%*	155.5%*	45.5%*	i	40.5%*	KCNQ1 APC inh=i
O=S(=O)(CCc1ccccc1)CS(=O)(=O)CCc1ccccc1	x	x	x	i	x	x	x	x	x	x	x	x	x
Cc1ccc(N2CCN(C(=O)c3cc(COc4c(C)cccc4C)on3)CC2)c(C)c1	x	i	-19.8	i	7*	i	85.5*	0.392	113.0%*	108.0%*	i	i	i
CCN(Cc1ccccc1)C(c1ccc(C)cc1)c1nnnn1C(C)(C)CC (stereo not given)	0.551	i	-10.5	i	8*	-12.8*	111.5*	0.413	112.0%*	85.5%*	58.5%*	i	50.0%*	KCNQ1 APC inh=i
N#C/C(=C\c1coc2ccccc2c1=O)C(N)=S	0.375	i	-16.1	i	i	i	x	x	x	x	x	x	x
CC(=O)Nc1ccc(S(=O)(=O)N(CC(=O)Nc2cc(C)on2)Cc2ccc(F)cc2)cc1	0.461	i	-6.6	i	i	i	x	x	x	x	x	x	x
O=S(=O)(c1cccc2nsnc12)N1CCN(C/C=C\c2ccccc2)CC1	-0.152	i	-11.4	i	i	i	x	x	x	x	i	i	i
O=C(NNC(=O)c1cc(-c2ccncc2)nc2ccccc12)c1ccccc1O	x	i	-10.5	i	i	i	x	x	x	x	x	x	x
Cc1ccc(C)c(N2CCN(C(=O)C(Cc3ccccc3)n3cccc3)CC2)c1 (stereo not given)	0.659	i	-13.0	i	14*	-12.5*	115.5*	0.36*	103.0%*	165.5%*	57.5%*	i	40.0%*
CCCn1ncc(CN2CCCC(C(=O)c3cccc(OC(C)C)c3)C2)c1C (stereo not given)	0.144	i	-8.8	i	i	i	x	x	x	x	x	x	x
O=C1CSC(c2ccccc2)N1c1ccc([N+](=O)[O-])cc1 (stereo not given)	x	i	-3.3	i	i	i	x	x	x	x	x	x	x
